Shown are actives, neighbours in structure and some others; about 8.7% of the full set was active somewhere.
Ecoli tolC: blocks growth of E. coli BW25113 tolC mutant. growth inhibition, % at 10 µM (by protocol). OD615. 2.2% of 65,000 active;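 active = growth inhibition at or above a cutoff equal to the mean over every tested compound plus 3 SD, cut at about 60% in these data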;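 also: growth measured after 20 h incubation at 37 °C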
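signal = optical density read at 615 nm | test system = E. coli ΔtolC::kan strain BW25113 | timing = 20 h compound exposure of bacteria at 37 °C | buffer or medium = LB medium plus 50 µg/mL kanamycin | compound dosing = 10 µM final, single dose | evaluation = % inhibition of E. coli growth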
PostGolgi ctrl: growth of the yeast control strain, post-Golgi counter-screen; 5% of 98,000 active; inhibition, % at 10 µM; AID 738; efflux-deficient yeast background strain, growth absorbance A615, 16 h
PostGolgi yeast: growth inhibition of a yeast mutant, post-Golgi transport screen | post-Golgi transport phenotypic cell assay | inhibition, % at 10 µM | 0.9% of 98,000 active | AID 739;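 also: yeast cells grown in 1536-well plates; yeast grown about 18 h at 30C before absorbance read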
Cav32 inh: inhibitors of human Cav3.2 T-type calcium channel. AID 449739. O95180. Cav3.2-expressing cells, Fluo-4 calcium fluorescence FDSS; stronger effect = lower value. B-score at 10 µM. 4% of 100,000 active;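 active = single-dose well whose peak fluorescence ratio is a statistical outlier from its plate by either plate-standardised score or position-corrected B-score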
PTK2B oligo ant: antagonists of human Pyk2 oligomerization. Q14289. Q293 cells, Pyk2 FERM NanoBiT luminescence; stronger effect = lower value. AID 1347419. z-score (the deposit names both 25 µM and 10 µM). 0.83% of 99,000 active;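 active = Z-score of -3 or lower, scaled per plate to the spread of control and sample wells; inactive = z-score above -3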;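 also: negative z-score means lost luminescence so less FERM oligomerization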
Target sequence (Q14289 whole entry, looked up): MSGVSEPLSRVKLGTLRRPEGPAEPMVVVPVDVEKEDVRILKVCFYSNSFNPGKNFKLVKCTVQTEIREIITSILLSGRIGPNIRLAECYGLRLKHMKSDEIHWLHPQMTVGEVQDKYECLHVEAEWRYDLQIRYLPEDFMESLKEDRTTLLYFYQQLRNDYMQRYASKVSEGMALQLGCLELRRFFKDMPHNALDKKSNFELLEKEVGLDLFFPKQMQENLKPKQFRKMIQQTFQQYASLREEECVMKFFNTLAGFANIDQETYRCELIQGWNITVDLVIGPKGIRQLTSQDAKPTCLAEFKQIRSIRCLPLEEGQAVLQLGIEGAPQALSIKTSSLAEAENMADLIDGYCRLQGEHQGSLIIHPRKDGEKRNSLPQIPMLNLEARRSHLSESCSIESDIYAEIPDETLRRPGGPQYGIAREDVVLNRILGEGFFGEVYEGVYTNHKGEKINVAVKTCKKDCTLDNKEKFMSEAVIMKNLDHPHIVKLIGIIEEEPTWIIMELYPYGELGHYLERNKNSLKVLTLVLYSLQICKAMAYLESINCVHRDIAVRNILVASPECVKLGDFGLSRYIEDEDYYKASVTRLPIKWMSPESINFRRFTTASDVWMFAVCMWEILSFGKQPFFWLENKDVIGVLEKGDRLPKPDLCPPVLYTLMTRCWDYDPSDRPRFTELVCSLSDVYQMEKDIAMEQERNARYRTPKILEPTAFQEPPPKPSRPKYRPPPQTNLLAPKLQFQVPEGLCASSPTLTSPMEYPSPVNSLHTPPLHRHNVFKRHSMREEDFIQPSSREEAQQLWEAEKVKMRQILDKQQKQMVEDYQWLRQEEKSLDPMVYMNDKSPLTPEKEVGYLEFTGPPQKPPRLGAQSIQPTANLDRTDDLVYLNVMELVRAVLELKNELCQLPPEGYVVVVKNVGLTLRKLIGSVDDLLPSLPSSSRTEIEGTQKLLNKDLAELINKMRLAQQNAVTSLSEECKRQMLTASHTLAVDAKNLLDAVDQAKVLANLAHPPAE
E coli WT exp: blocks growth of wild type E. coli BW25113 | OD600 absorbance | growth inhibition, % at 100 µM | 0.15% of 98,000 active;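 active = growth inhibition above about 50% at one test dose, limit read from the data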;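 also: growth measured after 20 h incubation at 37 °C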
An asterisk follows results filed as active. Rule as the data show it, unless noted: active = inhibition above about 30%; inactive = the rest.

What do the screens show for `O=C(N1CCN(c2ccccc2)CC1)C12CC3CC(CC(C3)C1)C2`?
Ecoli tolC: 11; PostGolgi ctrl: 45*; PostGolgi yeast: 12; Cav32 inh: -1.6; PTK2B oligo ant: -0.99; E coli WT exp: -2

How did Cc1nn2c(N3CCN(C(=O)c4ccco4)CC3)cc(C(C)(C)C)nc2c1-c1ccccc1 do in these assays?
Ecoli tolC: 11; PostGolgi ctrl: 91*; PostGolgi yeast: 10; Cav32 inh: -6.7*; E coli WT exp: 1

How did Cc1cc(N2CCCCC2)n2ncc(-c3ccc(Cl)cc3)c2n1 do in these assays?
Ecoli tolC: 24; PostGolgi ctrl: 7; PostGolgi yeast: 1; Cav32 inh: -0.66; PTK2B oligo ant: -0.06; E coli WT exp: -10

What do the screens show for `O=C(Oc1ccc([N+](=O)[O-])cc1)c1cc(-c2ccccc2)nc2ccccc12`?
PostGolgi ctrl: 42*; PostGolgi yeast: 13; Cav32 inh: -1.6; PTK2B oligo ant: -0.73; E coli WT exp: -6

What do the screens show for `CCOc1c2c(nc3ccc(Cl)cc13)CCC2`?
Ecoli tolC: 15; PostGolgi ctrl: 36*; PostGolgi yeast: 0; Cav32 inh: -2.9; PTK2B oligo ant: 0.04; E coli WT exp: -6

What do the screens show for `CC1CN=C(c2cccn2Cc2ccc(F)cc2Cl)O1` (stereo not drawn)?
Ecoli tolC: 2; PostGolgi ctrl: 32*; PostGolgi yeast: 11; Cav32 inh: -0.098; PTK2B oligo ant: 0.12; E coli WT exp: 6

What do the screens show for `C/C(N)=C(/C#N)C(=O)CN1CCCCC1`?
Ecoli tolC: -9; PostGolgi ctrl: -8; PostGolgi yeast: 15; Cav32 inh: -0.37; PTK2B oligo ant: 1.6; E coli WT exp: -15

What do the screens show for `CCOC(=O)c1cnc(-n2nc(C)cc2C)nc1NC`?
Ecoli tolC: 56; PostGolgi ctrl: -3; PostGolgi yeast: 4; Cav32 inh: 0.19; PTK2B oligo ant: 0.77; E coli WT exp: 12

Results for O=C(CN1CCOCC1)Nc1ncc(Cc2cccc3ccccc23)s1 ?
PostGolgi ctrl: 3; PostGolgi yeast: -6; Cav32 inh: -0.15; PTK2B oligo ant: -0.13; E coli WT exp: 0

Results for N#C/C(=C\C1CC2C=CC1C2)c1nc2ccccc2[nH]1 (stereo not drawn) ?
PostGolgi ctrl: 4; PostGolgi yeast: -1; Cav32 inh: -0.043; PTK2B oligo ant: 0.07; E coli WT exp: -6

What do the screens show for `CCn1c(SCc2cccc(C)c2)nnc1-c1ccccc1`?
PostGolgi ctrl: 13; PostGolgi yeast: 8; Cav32 inh: -1.5; PTK2B oligo ant: -0.52; E coli WT exp: 12

How did CC(C)(C)c1cnnn1-c1ccc(NC(=O)c2ccc3c(c2)OCO3)cc1 do in these assays?
Ecoli tolC: 21; PostGolgi ctrl: 27; PostGolgi yeast: 0; Cav32 inh: -1.2; PTK2B oligo ant: -0.47; E coli WT exp: -6

How did COc1ccc(/C=N/NC(=O)c2cc(-c3ccc(C)cc3C)nc3ccccc23)cc1COC(C)=O do in these assays?
PostGolgi ctrl: 10; PostGolgi yeast: 7; PTK2B oligo ant: -1.9; E coli WT exp: -9

Results for O=[N+]([O-])c1ccc(NCCCNS(=O)(=O)c2ccc(Cl)cc2)c(Cl)c1 ?
PostGolgi ctrl: 72*; PostGolgi yeast: 36*; E coli WT exp: -3

Results for CC(C)c1ccc(Oc2cccc(C(=O)/C(C#N)=C/N(C)C)c2)cc1 ?
PostGolgi ctrl: 24; PostGolgi yeast: -9; Cav32 inh: -2.4; PTK2B oligo ant: -1.3; E coli WT exp: 4

Results for CCN(Cc1ccccc1)C(=O)CSc1nc(C)cc(C)c1C#N ?
Ecoli tolC: 29; PostGolgi ctrl: 35*; PostGolgi yeast: 10; Cav32 inh: -4.1*; E coli WT exp: -6

Results for CCOC(=O)C1CCN(C(c2cccc(F)c2)c2sc3nc(C)nn3c2O)CC1 (stereo not drawn) ?
Ecoli tolC: -5; PostGolgi ctrl: 37*; PostGolgi yeast: 5; Cav32 inh: 0.62; E coli WT exp: 6

What do the screens show for `O=C(N/C=N/OCc1ccc(Cl)cc1Cl)NOCc1ncc(C(F)(F)F)cc1Cl`?
PostGolgi ctrl: 34*; PostGolgi yeast: -4; Cav32 inh: 0.83; PTK2B oligo ant: -0.02; E coli WT exp: -1

Results for COc1ccc(-c2nn(-c3ccccc3)cc2C(=O)Nc2nccs2)cc1 ?
PostGolgi ctrl: 25; PostGolgi yeast: 24; Cav32 inh: -5.8*; PTK2B oligo ant: -2.9; E coli WT exp: -12

Results for Cc1ccc(N(CC(O)CON=C2c3ccccc3-c3ccccc32)S(C)(=O)=O)cc1 (stereo not drawn) ?
PostGolgi ctrl: 67*; PostGolgi yeast: -3; Cav32 inh: -2.1; PTK2B oligo ant: -1.7; E coli WT exp: -7

How did C=CCOc1ccc(C2/C(=C(\O)c3ccc(F)cc3)C(=O)C(=O)N2CCCN(C)C)cc1 (stereo not drawn) do in these assays?
Ecoli tolC: 12; PostGolgi ctrl: 3; PostGolgi yeast: 19; Cav32 inh: 1.2; PTK2B oligo ant: -0.35; E coli WT exp: -6

What do the screens show for `Cc1ccccc1N1C(=O)c2ccccc2N2C(=O)c3ccccc3C12` (stereo not drawn)?
PostGolgi ctrl: 19; PostGolgi yeast: 2; Cav32 inh: -4.3*; PTK2B oligo ant: 0.71; E coli WT exp: -3

How did CCn1c(SCC(=O)NCc2ccc3c(c2)OCO3)nnc1-c1c[nH]c2ccccc12 do in these assays?
Ecoli tolC: 5; Cav32 inh: -0.68; PTK2B oligo ant: -0.47

How did CN(C(=O)CSc1nnc(Nc2ccccc2)s1)c1c(N)n(Cc2ccccc2)c(=O)[nH]c1=O do in these assays?
PostGolgi ctrl: 6; PostGolgi yeast: -5; PTK2B oligo ant: 0.05; E coli WT exp: -10

What do the screens show for `COc1ccc(N2CCN(C(=O)c3ccc(OCC4CCCO4)cc3)CC2)cc1` (stereo not drawn)?
Ecoli tolC: -2; PostGolgi ctrl: -6; PostGolgi yeast: -4; Cav32 inh: -0.15; PTK2B oligo ant: 2.5; E coli WT exp: -1

What do the screens show for `CC(=O)c1ccccc1NC(=O)CSc1nnc2ccccn12`?
PostGolgi ctrl: 8; PostGolgi yeast: 18; E coli WT exp: 5

What do the screens show for `CCC(C(=O)Nc1cc(C)nn1-c1nc(C)cc(C)n1)c1ccccc1` (stereo not drawn)?
Ecoli tolC: 56; PostGolgi ctrl: 48*; PostGolgi yeast: 17; Cav32 inh: -0.51; PTK2B oligo ant: -0.74; E coli WT exp: 5

What do the screens show for `Cc1ccc(NC(=O)C2CC(=O)N(c3ccc4c5c(cccc35)CC4)C2)cc1` (stereo not drawn)?
PostGolgi ctrl: 31*; PostGolgi yeast: -3; Cav32 inh: -2.4; PTK2B oligo ant: -0.11; E coli WT exp: -12

Results for Cc1ccc(-c2cc(C(F)F)nc(NCC3CCCO3)n2)cc1 (stereo not drawn) ?
Ecoli tolC: 17; PostGolgi ctrl: 32*; PostGolgi yeast: 7; Cav32 inh: -3.3; PTK2B oligo ant: -0.94; E coli WT exp: 2

How did Cc1nc2ccc(S(=O)(=O)NCC(=O)N3CCCC(C)C3)cc2s1 (stereo not drawn) do in these assays?
Ecoli tolC: -2; PostGolgi ctrl: 4; PostGolgi yeast: 5; Cav32 inh: 0.53; PTK2B oligo ant: 0.35; E coli WT exp: 3

Assay outcomes (PubChem)
